In ChEMBL document CHEMBL3739287, “Diversification of edaravone via palladium-catalyzed hydrazine cross-coupling: Applications against protein misfolding and oligomerization of beta-amyloid” (Bioorg Med Chem Lett, 2016):

Assays:
[1] = target: T1, Amyloid-beta precursor protein (Homo sapiens, UniProt P05067); test: Inhibition of amyloid beta (1 to 40 residues) (unknown origin) aggregation at 25 uM incubated for 72 hrs by Thioflavin T assay
Summary of the method: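 Kinetic ThT aggregation format: monomeric Aβ40 (20 μM) with ThT (8 μM) and compound at a single 25 μM concentration. Fluorescence was followed over 72 h, and percent inhibition of aggregation was taken at 72 h.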

[2] = target: T1, Amyloid-beta precursor protein; test: Inhibition of amyloid beta (1 to 40 residues) (unknown origin) aggregation incubated for 72 hrs by Thioflavin T assay
Summary of the method: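 Aβ40 (20 μM) aggregation in a kinetic format with ThT (8 μM), fluorescence read over 72 h. IC50 came from dose-response curves of percent inhibition and was collected only for compounds giving >50% inhibition at 25 μM in this assay and IC50 <50 μM in the bio-Aβ42 oligomer assay.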

[3] = target: T1, Amyloid-beta precursor protein; test: Inhibition of N-alpha-biotinyl-amyloid beta (1 to 42 residues) (unknown origin) oligomerization incubated for 1 hr by sandwich biotin-avidin assay
Summary of the method: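 Sub-nanomolar detection of N-α-biotinyl-Aβ(1–42) oligomers using single-site NeutrAvidin capture with labeled streptavidin detection. The format recognizes multimeric (>20 kDa) oligomers but not monomer. Compounds were tested over 1–50 μM to build dose-response curves, from which IC50 was determined.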

T1 sequence (P05067 whole entry, the tested form may be a part): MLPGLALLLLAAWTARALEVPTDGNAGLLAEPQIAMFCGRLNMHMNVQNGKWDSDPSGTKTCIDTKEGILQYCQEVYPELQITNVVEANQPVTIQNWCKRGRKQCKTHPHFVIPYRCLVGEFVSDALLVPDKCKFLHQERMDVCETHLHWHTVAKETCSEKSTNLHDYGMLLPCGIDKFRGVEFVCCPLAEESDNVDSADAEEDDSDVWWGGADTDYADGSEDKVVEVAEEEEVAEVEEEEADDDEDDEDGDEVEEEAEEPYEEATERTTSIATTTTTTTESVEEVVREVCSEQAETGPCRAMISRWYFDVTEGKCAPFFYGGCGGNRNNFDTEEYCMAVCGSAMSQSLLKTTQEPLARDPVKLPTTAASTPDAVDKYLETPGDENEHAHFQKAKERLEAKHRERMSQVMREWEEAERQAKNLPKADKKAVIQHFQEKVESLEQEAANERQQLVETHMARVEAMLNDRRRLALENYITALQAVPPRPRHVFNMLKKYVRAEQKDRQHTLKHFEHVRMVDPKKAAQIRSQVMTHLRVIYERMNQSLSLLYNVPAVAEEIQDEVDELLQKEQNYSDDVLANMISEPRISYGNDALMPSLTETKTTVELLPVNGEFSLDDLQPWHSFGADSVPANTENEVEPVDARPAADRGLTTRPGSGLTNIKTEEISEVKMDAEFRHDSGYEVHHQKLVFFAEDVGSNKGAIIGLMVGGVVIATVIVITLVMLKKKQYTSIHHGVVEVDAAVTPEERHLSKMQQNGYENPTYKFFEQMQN

inhibition [1] [%]	IC50 [2] [µM]	IC50 [3] [µM]	SMILES
69.6	3.4	5.1	COc1ccc(-c2ccc(N3N=C(C)CC3=O)cc2)cc1
26.4	–	> 50	COc1cc(F)cc(N2N=C(C)CC2=O)c1
53.4	27	2.9	CC1=NN(c2cccc(COCc3ccccc3)c2)C(=O)C1
17.2	–	> 50	CC1=NN(c2ccccc2)C(=O)C1 [EDARAVONE]
20.2	–	> 50	CC1=NN(c2cccnc2)C(=O)C1
26.3	–	> 50	CCc1ccccc1N1N=C(C)CC1=O
30.9	–	> 50	CC1=NN(c2cccc(C)c2)C(=O)C1

More lines, now with the values behind:

SMILES	inhibition [1] [%]	IC50 [2] [µM]	IC50 [3] [µM]
CC1=NN(c2ccc(C)c(F)c2)C(=O)C1	49	–	> 50
CC1=NN(c2ccc3ccccc3c2)C(=O)C1	56.2	–	> 50
CC1=NN(c2ccccc2C)C(=O)C1	22.7	–	> 50
CC1=NN(c2ccc(N(c3ccccc3)c3ccccc3)cc2)C(=O)C1	50.7	> 50	4
CC1=NN(c2cccc(N3CCCC3)c2)C(=O)C1	47	–	16.8
CC1=NN(c2cc(F)ccc2C)C(=O)C1	26.2	–	> 50
COc1cc(N2N=C(C)CC2=O)nc(OC)n1	48.2	–	> 50
COc1cccc(N2N=C(C)CC2=O)c1	39.7	> 50	> 50
CC1=NN(c2ccc(-c3ccccc3)cc2)C(=O)C1	78.7	5.6	19.5
CC1=NN(c2cc(C)ccc2C)C(=O)C1	7.4	–	> 50
CC1=NN(c2ccc(-c3cccnc3)cc2)C(=O)C1	53.2	14.5	3.9
CC1=NN(c2ccc(C(F)(F)F)cc2)C(=O)C1	56.3	–	> 50
CC1=NN(c2ccc(-n3c(-c4ccccc4)cc4ccccc43)cc2)C(=O)C1	71.4	19.6	3.5
CC1=NN(c2ccc(-n3cccc3)cc2)C(=O)C1	60.6	26	4
CC1=NN(c2ccc(C)cc2)C(=O)C1	16.3	–	> 50
